Experimental data from article PMC9585582 (ACS Bio & Med Chem Au, 2022).
Like-named read-outs stand apart in the source and are kept apart here.

Tests used:
[1] = system: microtubules in living HeLa cells; assay: Allosteric modulator assay with PB-GABA-Taxol in living HeLa cells; assay type: binding; settings: allosteric modulator model; PB-GABA-Taxol 1.5 μM, verapamil 100 μM, 3 h, 37 °C
[2] = target: cross-linked microtubules; settings: cited from earlier work; for Kd: read-out: biochemical Kd; for Ki: read-out: biochemical Ki
[3] = system: microtubules (taxane binding site) in living HeLa cells; assay: Competition binding assay with PB-GABA-Taxol in living HeLa cells; settings: read-out: cellular Ki; PB-GABA-Taxol 1.5 μM, verapamil 100 μM, 37 °C, 4% FBS, 3 h, 60K cells/well
[4] = system: microtubule network of HeLa cells; assay: Confocal microscopy of HeLa cells expressing mScarlet-α-Tubulin; assay type: cell-based; settings: 1 h at 37 °C
Method in brief: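 HeLa cells transiently transfected to express mScarlet-α-tubulin. Live cells were treated with microtubule modulators for 1 h at 37 °C, and microtubule-network phenotypes were imaged by confocal microscopy.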

[5] = target: albumin; settings: read-out: Kd for albumin; cited from earlier work
[6] = target: purified GDP-bound microtubules; settings: cited from earlier work
[7] = Cytotoxicity toward HeLa cells after 48 h by flow cytometry; assay type: cell-based; settings: human
[8] = system: taxane binding site in living cells; settings: read-out: Ki by confocal microscopy; cited from earlier work

Question: For `COc1cc2cc(c1Cl)N(C)C(=O)C[C@H](OC(=O)[C@H](C)N(C)C(C)=O)[C@]1(C)O[C@H]1[C@H](C)[C@@H]1C[C@@](O)(NC(=O)O1)[C@H](OC)/C=C/C=C(\C)C2` [maytansine], which “cooperativity factor α” value [1] is on record?
Answer: The value was 0.21.

Question: Which results are given for `CC(=O)O[C@H]1C(=O)[C@@]2(C)[C@H]([C@H](OC(=O)c3ccccc3)[C@]3(O)C[C@H](O)C(C)=C1C3(C)C)[C@]1(OC(C)=O)CO[C@@H]1C[C@@H]2O` [baccatin III]?
Answer: Kd ([2]; ref 21): 6700 ± 2000 nM; Ki [3]: 17000 ± 3000 nM

Question: For `CC(=O)O[C@@]12CO[C@@H]1C[C@H](O)[C@@]1(C)C(=O)[C@H](O)C3=C(C)[C@@H](OC(=O)[C@H](O)[C@@H](NC(=O)OC(C)(C)C)c4ccccc4)C[C@@](O)([C@@H](OC(=O)c4ccccc4)[C@H]21)C3(C)C` [docetaxel], which Kd ([2]; ref 17) is on record?
Answer: The Kd was 6.8 ± 0.2 nM.

Question: What about the Kd ([2]; ref 65) of the same molecule?
Answer: The Kd was 25 ± 0.4 nM.

Question: What about the Ki ([2]; cross-linked microtubules) of the same molecule?
Answer: The Ki was 17 ± 6 nM.

Question: What about the Ki [3] of the same molecule?
Answer: Its Ki is 16 nM.

Question: Which results are given for `CC(=O)O[C@H]1C(=O)[C@@]2(C)[C@H]([C@H](OC(=O)c3ccccc3)[C@]3(O)C[C@H](OC(=O)[C@H](O)[C@@H](NC(=O)c4ccccc4)c4ccccc4)C(C)=C1C3(C)C)[C@]1(OC(C)=O)CO[C@@H]1C[C@@H]2O` [paclitaxel]?
Answer: Kd ([2]; ref 65): 70 ± 0.6 nM; Kd ([2]; ref 66): 15 nM; Kd ([2]; ref 68): 50 nM; Ki ([2]; cross-linked microtubules): 27 ± 11 nM; Ki ([2]; ref 21): 31 nM; Ki ([2]; ref 67): 19 nM; fluorescent microtubule phenotype [4]: enhanced the formation of long microtubule fibers; Kd [5]: 120 nM; Ki [3]: 22 nM

Question: What does the source list for `CC[C@]1(O)C[C@@H]2CN(CCc3c([nH]c4ccccc34)[C@@](C(=O)OC)(c3cc4c(cc3OC)N(C)[C@H]3[C@@](O)(C(=O)OC)[C@H](OC(C)=O)[C@]5(CC)C=CCN6CC[C@]43[C@@H]65)C2)C1` [vinblastine]?
Answer: cooperativity factor α [1]: 0.18; Kd [6]: 190 to 1000 nM

Question: For `COc1cc2c(c(OC)c1OC)-c1ccc(OC)c(=O)cc1[C@@H](NC(C)=O)CC2` [colchicine], which fluorescent microtubule phenotype [4] is on record?
Answer: The fluorescent microtubule phenotype was “disrupted the microtubule network”.

Question: What about the IC50 at 48 h [7] of the same molecule?
Answer: Its IC50 at 48 h is 20 ± 8 nM.

Question: What does the source list for `C/C(=C\c1csc(C)n1)[C@@H]1C[C@@H]2O[C@]2(C)CCC[C@H](C)[C@H](O)[C@@H](C)C(=O)C(C)(C)[C@@H](O)CC(=O)N1` [ixabepilone]?
Answer: Ki [3]: 10 nM; Ki [8]: 7.6 ± 1.6 nM

Question: What does the source list for `CO[C@H]1C(=O)[C@]2(C)[C@@H](OC)C[C@H]3OC[C@@]3(OC(C)=O)[C@H]2[C@H](OC(=O)c2ccccc2)[C@]2(O)C[C@H](OC(=O)[C@H](O)[C@@H](NC(=O)OC(C)(C)C)c3ccccc3)C(C)=C1C2(C)C` [cabazitaxel]?
Answer: Ki ([2]; ref 17): 7.4 ± 0.9 nM; Ki [3]: 6 nM
